Legend:
Details in all cases: in vivo
Rattus norvegicus [1] = organism: Rattus norvegicus; assay: Biodistribution of In-LDTA (conjugated with galactose BSA)protein using [111In]- in mature female Sprague-Dawley rat bone after injecting for 48 hour.; type: ADME, organism-based, Bone element
Outline: (§1)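 SCN-LDTPA was coupled (pH 9 bicine, 24 h, RT) to BSA, mannosylated BSA or galactosylated BSA and FPLC-purified. The conjugate (400 μg) was labeled with 340 μCi 111In acetate at pH 5.5 for 45 min and gel-filtered. Mature female Sprague-Dawley rats received 19 μg of conjugate; four rats per time point. Blood, liver, bone, kidney and colon were taken and reported as %ID/organ.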

Rattus norvegicus [2] = organism: Rattus norvegicus; assay: Biodistribution of In-LDTA (conjugated with galactose BSA)protein using [111In]- in mature female Sprague-Dawley rat kidney after injecting for 24 hour.; type: ADME, organism-based; outline: as §1
Rattus norvegicus [3] = organism: Rattus norvegicus; assay: Biodistribution of Gd-LDTA (conjugated with mannose BSA) protein using [111In]- in mature female Sprague-Dawley rat blood after injecting for 48 hour.; type: ADME, organism-based
Outline: (§2)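 Conjugate of SCN-LDTPA with BSA, mannosylated BSA or galactosylated BSA (10 equiv chelate, pH 9 bicine, RT 24 h; FPLC-purified) was labelled with 340 μCi 111In acetate at pH 5.5 for 45 min. It was then gel-filtered (Biospin-6) and checked for purity by FPLC. Mature female Sprague-Dawley rats received 19 μg of conjugate. Four rats per time point (1, 4, 24, 48 h) were killed; blood, liver, bone, kidney and colon were taken and %ID/organ was calculated.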

Rattus norvegicus [4] = organism: Rattus norvegicus; assay: Biodistribution of In-LDTA (conjugated with BSA)protein using [111In]- in mature female Sprague-Dawley rat colon after injecting for 24 hour.; type: ADME, organism-based; outline: as §1
Rattus norvegicus [5] = organism: Rattus norvegicus; assay: Biodistribution of Gd-LDTA (conjugated with galactose BSA) protein using [111In]- in mature female Sprague-Dawley rat colon after injecting for 4 hour.; type: ADME, organism-based; outline: as §2
Rattus norvegicus [6] = organism: Rattus norvegicus; assay: Biodistribution of In-LDTA (conjugated with BSA) protein using [111In]- in mature female Sprague-Dawley rat blood after injecting for 48 hour.; type: ADME, organism-based; outline: as §1
Rattus norvegicus [7] = organism: Rattus norvegicus; assay: Biodistribution of Gd-LDTA (conjugated with mannose BSA) protein using [111In]- in mature female Sprague-Dawley rat bone marrow after injecting for 1 hour.; type: ADME, organism-based
Rattus norvegicus [8] = organism: Rattus norvegicus; assay: Biodistribution of Gd-DTA (conjugated with BSA) protein using [111In]- in mature female Sprague-Dawley rat colon after injecting for 48 hour.; type: ADME, organism-based; outline: as §2
Rattus norvegicus [9] = organism: Rattus norvegicus; assay: Biodistribution of In-LDTA (conjugated with galactose BSA)protein using [111In]- in mature female Sprague-Dawley rat kidney after injecting for 4 hour.; type: ADME, organism-based; outline: as §1
Rattus norvegicus [10] = organism: Rattus norvegicus; assay: Biodistribution of In-LDTA (conjugated with BSA) protein using [111In]- in mature female Sprague-Dawley rat liver after injecting for 4 hour.; type: ADME, organism-based; outline: as §1
Rattus norvegicus [11] = organism: Rattus norvegicus; assay: Biodistribution of Gd-DTA (conjugated with BSA)protein using [111In]- in mature female Sprague-Dawley rat colon after injecting for 1 hour.; type: ADME, organism-based; outline: as §2
Rattus norvegicus [12] = organism: Rattus norvegicus; assay: Biodistribution of Gd-DTA (conjugated with BSA)protein using [111In]- in mature female Sprague-Dawley rat liver after injecting for 48 hour.; type: ADME, organism-based; outline: as §2
Rattus norvegicus [13] = organism: Rattus norvegicus; assay: Biodistribution of Gd-LDTA (conjugated with galactose BSA) protein using [111In]- in mature female Sprague-Dawley rat blood after injecting for 1 hour.; type: ADME, organism-based; outline: as §2
Rattus norvegicus [14] = organism: Rattus norvegicus; assay: Biodistribution of Gd-DTA (conjugated with BSA)protein using [153Gd]- in mature female Sprague-Dawley rat bone after injecting for 96 hour.
Rattus norvegicus [15] = organism: Rattus norvegicus; assay: Biodistribution of Gd-LDTA (conjugated with galactose BSA) protein using [111In]- in mature female Sprague-Dawley rat bone marrow after injecting for 4 hour.; type: ADME, organism-based
Rattus norvegicus [16] = organism: Rattus norvegicus; assay: Biodistribution of Gd-LDTA (conjugated with galactose BSA) protein using [153Gd]- in mature female Sprague-Dawley rat blood after injecting for 48 hour.
Rattus norvegicus [17] = organism: Rattus norvegicus; assay: Biodistribution of In-LDTA (conjugated with mannoseBSA) protein using [111In]- in mature female Sprague-Dawley rat liver after injecting for 48 hr.; type: ADME, organism-based; outline: as §1
Rattus norvegicus [18] = organism: Rattus norvegicus; assay: Biodistribution of Gd-LDTA (conjugated with mannose BSA) protein using [111In]- in mature female Sprague-Dawley rat liver after injecting for 48 hour.; type: ADME, organism-based
Rattus norvegicus [19] = organism: Rattus norvegicus; assay: Biodistribution of Gd-LDTA (conjugated with galactose BSA) protein using [111In]- in mature female Sprague-Dawley rat bone after injecting for 48 hour.; type: ADME, organism-based, Bone element; outline: as §2
Rattus norvegicus [20] = organism: Rattus norvegicus; assay: Biodistribution of In-LDTA (conjugated with galactose BSA)protein using [111In]- in mature female Sprague-Dawley rat kidney after injecting for 48 hour.; type: ADME, organism-based; outline: as §1
Rattus norvegicus [21] = organism: Rattus norvegicus; assay: Biodistribution of In-LDTA (conjugated with galactose BSA)protein using [111In]- in mature female Sprague-Dawley rat liver after injecting for 24 hour.; type: ADME, organism-based; outline: as §1
Rattus norvegicus [22] = organism: Rattus norvegicus; assay: Biodistribution of Gd-LDTA (conjugated with mannose BSA) protein using [111In]- in mature female Sprague-Dawley rat colon after injecting for 24 hour.; type: ADME, organism-based; outline: as §2
Rattus norvegicus [23] = organism: Rattus norvegicus; assay: Biodistribution of Gd-DTA (conjugated with BSA)protein using [153Gd]- in mature female Sprague-Dawley rat bone after injecting for 48 hour.
Rattus norvegicus [24] = organism: Rattus norvegicus; assay: Biodistribution of Gd-DTA (conjugated with BSA)protein using [111In]- in mature female Sprague-Dawley rat liver after injecting for 24 hour.; type: ADME, organism-based; outline: as §2
Rattus norvegicus [25] = organism: Rattus norvegicus; assay: Biodistribution of In-LDTA (conjugated with galactose BSA)protein using [111In]- in mature female Sprague-Dawley rat blood after injecting for 4 hour.; type: ADME, organism-based; outline: as §1
Rattus norvegicus [26] = organism: Rattus norvegicus; assay: Biodistribution of In-LDTA (conjugated with mannoseBSA) protein using [111In]- in mature female Sprague-Dawley rat colon after injecting for 48 hour.; type: ADME, organism-based; outline: as §1
Rattus norvegicus [27] = organism: Rattus norvegicus; assay: Biodistribution of Gd-LDTA (conjugated with galactose BSA) protein using [111In]- in mature female Sprague-Dawley rat blood after injecting for 4 hour.; type: ADME, organism-based; outline: as §2
Rattus norvegicus [28] = organism: Rattus norvegicus; assay: Biodistribution of In-LDTA (conjugated with mannoseBSA)protein using [111In]- in mature female Sprague-Dawley rat blood after injecting for 24 hour.; type: ADME, organism-based; outline: as §1
Rattus norvegicus [29] = organism: Rattus norvegicus; assay: Biodistribution of Gd-DTA (conjugated with BSA)protein using [111In]- in mature female Sprague-Dawley rat bone after injecting for 1 hour.; type: ADME, organism-based, Bone element; outline: as §2
Rattus norvegicus [30] = organism: Rattus norvegicus; assay: Biodistribution of In-LDTA (conjugated with mannoseBSA) protein using [111In]- in mature female Sprague-Dawley rat bone after injecting for 4 hour.; type: ADME, organism-based, Bone element; outline: as §1
Rattus norvegicus [31] = organism: Rattus norvegicus; assay: Biodistribution of Gd-LDTA (conjugated with galactose BSA) protein using [111In]- in mature female Sprague-Dawley rat liver after injecting for 1 hour.; type: ADME, organism-based; outline: as §2

Nc1ccc(CC(C(=O)O)N(CCN(CC(=O)O)CC(=O)O)CCN(CC(=O)O)CC(=O)O)cc1 (stereo unspecified)
ID/organ (Rattus norvegicus [1]): 0.29% | ID/organ (Rattus norvegicus [2]): 0.112% | ID/organ (Rattus norvegicus [3]): 0.04% | ID/organ (Rattus norvegicus [4]): 9.4% | ID/organ (Rattus norvegicus [5]): 4.09% | ID/organ (Rattus norvegicus [6]): 3.33% | ID/organ (Rattus norvegicus [7]): 2.61% | ID/organ (Rattus norvegicus [8]): 2.37% | ID/organ (Rattus norvegicus [9]): 0.0688% | ID/organ (Rattus norvegicus [10]): 17% | ID/organ (Rattus norvegicus [11]): 0.952% | ID/organ (Rattus norvegicus [12]): 17.4% | ID/organ (Rattus norvegicus [13]): 0.207% | ID/organ (Rattus norvegicus [14]): 44.6% | ID/organ (Rattus norvegicus [15]): 0.109% | ID/organ (Rattus norvegicus [16]): 0.037% | ID/organ (Rattus norvegicus [17]): 61% | ID/organ (Rattus norvegicus [18]): 35% | ID/organ (Rattus norvegicus [19]): 8.7% | ID/organ (Rattus norvegicus [20]): 0.14% | ID/organ (Rattus norvegicus [21]): 65.4% | ID/organ (Rattus norvegicus [22]): 0.403% | ID/organ (Rattus norvegicus [23]): 35.9% | ID/organ (Rattus norvegicus [24]): 20% | ID/organ (Rattus norvegicus [25]): 0.0462% | ID/organ (Rattus norvegicus [26]): 0.542% | ID/organ (Rattus norvegicus [27]): 0.045% | ID/organ (Rattus norvegicus [28]): 0.129% | ID/organ (Rattus norvegicus [29]): 18.1% | ID/organ (Rattus norvegicus [30]): 10.1% | ID/organ (Rattus norvegicus [31]): 91.3%

Source: ChEMBL document CHEMBL1129260, “Evaluation of the stability and animal biodistribution of gadolinium (III) benzylamine-derivatized diethylenetriaminepentaacetic acid” (J Med Chem, 1996)
